What was measured:
[1] = test system: MV4-11; assay: Anti-leukemic activity against human MV4-11 cells assessed as cell dead after 24 to 48 hrs by annexin V-FITC/7-AAD staining-based flow cytometric analysis; assay type: functional; details: for CC50: read-out: LD50 (the source's name)
Method in brief: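 MV4-11 cells grown in IMDM with 10% FBS, penicillin and streptomycin, seeded at 5 × 10^5/ml and treated. At 24 and 48 h they were stained with annexin V-FITC plus 1 μg/ml 7-AAD. Percent dead cells (annexin V+) was read by flow cytometry and expressed relative to the DMSO vehicle control.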

[2] = molecular target: Tubulin (Homo sapiens) (UniProt P68371+Q9H4B7+P0DPH7+P68366+Q13509+Q71U36+P04350+Q3ZCM7+P07437+P68363+Q9BQE3+Q6PEY2+Q13885+Q9BVA1+Q9BUF5); assay: Inhibition of tubulin polymerization in human MV4-11 cells at 50 nM after 2 hrs by immunoblot analysis relative to control; assay type: cell-based
Method in brief: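 MV4-11 AML cells were exposed for 2 h to 25, 50 or 100 nM compound. Free tubulin (supernatant) and polymerized tubulin (pellet) were separated and detected by anti-tubulin immunoblot.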

[3] = test system: K562; assay: Cytotoxicity against human K562 cells assessed as apoptotic/dead cells after 24 to 48 hrs by annexin V-FITC/7-AAD staining-based flow cytometric analysis; assay type: functional
[4] = test system: TUR; assay: Cytotoxicity against human TUR cells assessed as apoptotic/dead cells after 24 to 48 hrs by annexin V-FITC/7-AAD staining-based flow cytometric analysis; assay type: functional
[5] = (§1) Cytotoxicity against human HL60 cells assessed as apoptotic/dead cells after 24 to 48 hrs by annexin V-FITC/7-AAD staining-based flow cytometric analysis; assay type: functional; details: HL-60, read-out: LD50 (the source's name)
[6] = test system: HL-60; assay: as §1; assay type: functional
[7] = test system: KCL-22; assay: (§2) Cytotoxicity against human KCL22 cells assessed as apoptotic/dead cells after 24 to 48 hrs by annexin V-FITC/7-AAD staining-based flow cytometric analysis; assay type: functional
[8] = as §2; assay type: functional; details: KCL-22, read-out: LD50 (the source's name)
[9] = Cytotoxicity against human primary blast crisis phase of chronic myeloid leukemia cells assessed as apoptotic/dead cells at 25 nM measured at 96 hrs by CD45-APC-H7/ annexin V-FITC/7-AAD staining-based flow cytometric analysis relative to control; assay type: functional, Leukemia cell
Method in brief: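 Thawed cryopreserved primary blast-crisis CML cells were treated and read at 24, 48 and 96 h time-points. Staining used CD45-APC-H7, annexin V-FITC and 7-AAD. Apoptotic/dead cells were scored by flow cytometry as percent annexin V+ blasts, normalized to the DMSO control.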

[10] = test system: MOLM-13; assay: Cytotoxicity against human MOLM13 cells assessed as apoptotic/dead cells after 24 to 48 hrs by annexin V-FITC/7-AAD staining-based flow cytometric analysis; assay type: functional
[11] = (§3) Cytotoxicity against human TF1 cells assessed as apoptotic/dead cells after 24 to 48 hrs by annexin V-FITC/7-AAD staining-based flow cytometric analysis; assay type: functional; details: TF-1, read-out: LD50 (the source's name)
[12] = test system: TF-1; assay: as §3; assay type: functional
[13] = test system: Leukemia cell; assay: Cytotoxicity against human primary blast crisis phase of chronic myeloid leukemia cells assessed as apoptotic/dead cells at 25 to 200 nM by CD45-APC-H7/ annexin V-FITC/7-AAD staining-based flow cytometric analysis; assay type: functional; details: TDE = time-dependent effect
Method in brief: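 Cryopreserved primary blast-crisis CML samples, obtained with informed consent and IRB approval, were thawed, cultured and treated with the indicated doses. At 48 h they were stained with CD45-APC-H7, then annexin V-FITC and 7-AAD. Percent annexin V+ blasts by flow cytometry, normalized to the DMSO control.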

[14] = test system: THP-1; assay: Cytotoxicity against human THP1 cells assessed as apoptotic/dead cells after 24 to 48 hrs by annexin V-FITC/7-AAD staining-based flow cytometric analysis; assay type: functional
[15] = (§4) Cytotoxicity against human Kasumi-4 cells assessed as apoptotic/dead cells after 24 to 48 hrs by annexin V-FITC/7-AAD staining-based flow cytometric analysis; assay type: functional; details: read-out: LD50 (the source's name)
[16] = test system: Kasumi-4; assay: as §4; assay type: functional
[17] = test system: KG-1; assay: (§5) Cytotoxicity against human KG1 cells assessed as apoptotic/dead cells after 24 to 48 hrs by annexin V-FITC/7-AAD staining-based flow cytometric analysis; assay type: functional
[18] = as §5; assay type: functional; details: KG-1, read-out: LD50 (the source's name)
[19] = test system: Kasumi 1; assay: Cytotoxicity against human Kasumi-1 cells assessed as apoptotic/dead cells after 24 to 48 hrs by annexin V-FITC/7-AAD staining-based flow cytometric analysis; assay type: functional
[20] = species on record: Homo sapiens; assay: (§6) Cytotoxicity against human MLL-ENL cells assessed as apoptotic/dead cells after 24 to 48 hrs by annexin V-FITC/7-AAD staining-based flow cytometric analysis; assay type: functional
[21] = as §6; assay type: functional; details: read-out: LD50 (the source's name)
[22] = read-out: LD50 (the source's name)

COc1cc(OC)cc(/C(C#N)=C/c2cc3ccccc3o2)c1
CC50 [1]: 1170 nM

COc1cc(/C(C#N)=C/c2cc3ccccc3s2)cc(OC)c1OC
inhibition [2]: > 50%
Activity [3]: Dose-dependent effect
CC50 [3, 22]: 99.5 nM
Activity [4]: Dose-dependent effect
CC50 [4, 22]: 93 nM
CC50 [5]: 120 nM
Activity [6]: Dose-dependent effect
Activity [7]: Dose-dependent effect
CC50 [8]: 114 nM
Activity [9]: >50%
Activity [10]: Dose-dependent effect
CC50 [10, 22]: 83 nM
CC50 [11]: 79.5 nM
Activity [12]: Dose-dependent effect
Activity [13]: tde
Activity [14]: Dose-dependent effect
CC50 [14, 22]: 227 nM
CC50 [15]: 156 nM
Activity [16]: Dose-dependent effect
Activity [17]: Dose-dependent effect
CC50 [18]: 113 nM
CC50 [1]: 18 nM
Activity [19]: Dose-dependent effect
CC50 [19, 22]: 151 nM
Activity [20]: Dose-dependent effect
CC50 [21]: 271 nM

COc1cc(/C(C#N)=C/c2csc3ccccc23)cc(OC)c1OC
Activity [1]: Dose-dependent effect
CC50 [1]: 180 nM

COc1ccc(/C(C#N)=C/c2cc3ccccc3s2)cc1OC
CC50 [1]: 6060 nM

COc1ccc(/C(C#N)=C/c2nc3ccccc3s2)cc1OC
CC50 [1]: 1220 nM

From ChEMBL document CHEMBL3407388, “Synthesis, anticancer activity and molecular docking studies on a series of heterocyclic trans-cyanocombretastatin analogues as antitubulin agents” (2015)
